Results as given in publication PMC6474797 (ACS chemical biology, 2019).

What was measured:
[1] = with PLAC–PEG polymer, compared with PPD colloids; cited from earlier work
[2] = Critical aggregation concentration; assay type: physicochemical
Summary of the method: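 Colloids were formulated in PBS with 0.01% UP80 and 10 μM of a cholesteryl BODIPY FRET pair (FL C12 donor, 542/563 C11 acceptor; 0.875:0.125) added to the drug stock. They were diluted 10-fold into PBS or serum media and read by fluorescence (excitation 490 nm, acceptor emission 575 nm). Dye-free comparison was by DLS scattering intensity (830 nm laser, 158° detector).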

measured CAC with or without BODIPY dyes ([2]; PBS, fluorescence versus light scattering methods)	critical aggregation concentration (CAC) ([2]; protein-free media, light scattering (Figure S3))	critical aggregation concentration (CAC) ([2]; serum-containing media, colloids with 10 μM BODIPY FRET pair, 0.01% UP80, diluted 10-fold, fluorescence intensity)	SMILES	drug loading [1]
–	–	–	CC(=O)O[C@@]12CO[C@@H]1C[C@H](O)[C@@]1(C)C(=O)[C@H](O)C3=C(C)[C@@H](OC(=O)[C@H](O)[C@@H](NC(=O)OC(C)(C)C)c4ccccc4)C[C@@](O)([C@@H](OC(=O)c4ccccc4)[C@H]21)C3(C)C [docetaxel]	significantly lower drug loading
no difference	low micromolar	increased with serum content	C[C@]12CC[C@@H]3c4ccc(O)cc4C[C@@H](CCCCCCCCC[S+]([O-])CCCC(F)(F)C(F)(F)F)[C@H]3[C@@H]1CC[C@@H]2O (stereo partly shown) [fulvestrant]	–
